Reference: ChEMBL document CHEMBL1129316, “Inhibitors of human immunodeficiency virus type 1 protease containing 2-aminobenzyl-substituted 4-amino-3-hydroxy-5-phenylpentanoic acid: synthesis, activity, and oral bioavailability” (J Med Chem, 1996)

What was measured:
[1] = target: T1, Human immunodeficiency virus type 1 protease (Human immunodeficiency virus 1, UniProt Q72874); experiment: Binding affinity against HIV-1 protease
In short: (§1)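 Recombinant HIV-1 PR expressed in E. coli JM105 and purified to homogeneity. Enzyme incubated at 37 °C in 0.1 M MES, 0.37 M NaCl, 4 mM EDTA, pH 6.25, with 280 µM chromogenic nonapeptide substrate (pNph). Initial rates taken from the absorbance decrease at 298 nm. IC50 fitted, then Ki = (IC50 − Et/2)/(1 + S/Km). Mean of two determinations; DMSO ≤5%.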

[2] = Oral Bioavailability was measured as Maximal observed concentration (Cmax) value at dose 125 mg/kg;b = No compound detectable in blood above the detection limit of 0.1 uM; format: ADME, organism-based; set-up: dose 125 mg/kg, route oral; settings: in vivo
In short: (§2)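 Female Balb/c mice, fasted 24 h before and during the study, water ad libitum. Dosed by oral gavage at 125 mg/kg in a liquid formulation. Heparinized whole blood sampled at various times, methanol-extracted, cleaned on sulfobenzyl SPE, then RP-C18 HPLC with UV at 200 nm against an internal standard. Cmax taken as observed; AUC calculated. Detection limit 0.1 µM.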

[3] = Oral Bioavailability was measured as area-under-curve(AUC) value at dose 125 mg/kg;b = No compound detectable in blood above the detection limit of 0.1 uM; format: ADME, organism-based; settings: in vivo; in short: as §2
[4] = tested on: Human immunodeficiency virus 1; experiment: Antiviral activity against HIV-1, IIIB, in MT-4 Cells; format: functional, organism-based; settings: Human immunodeficiency virus 1, MT4
In short: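 HIV-1 strain IIIB-induced cytopathic effect in HTLV-I-transformed MT4 cells. Virus adsorbed to cells at 1 × 10⁶ cells/mL, 37 °C, 1 h. Compounds added postadsorption, final 1 × 10⁵ cells/mL. Inoculum set to kill 90% of cells in 5 days. Mock-infected and compound-only controls run. DMSO ≤0.3%, medium with 10% FBS. Viability read by MTT after 5 days. Mean of repeat determinations.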

[5] = Oral Bioavailability was measured as area-under-curve(AUC) value at dose 125 mg/kg; b = No compound detectable in blood above the detection limit of 0.1 uM; format: ADME, organism-based; settings: in vivo; in short: as §2
[6] = Solubility (phosphate-buffered saline, pH =7.4); format: physicochemical; settings: read-out: S
In short: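 About 1 mg of lyophilized amorphous inhibitor in 1 mL PBS (pH 7.4), vortexed 1 min and sonicated 30 min at 37 °C. Filtered, then centrifuged at 100 000 rpm for 30 min. Supernatant run on RP-C18 HPLC (10 mM NH4OAc/CH3CN 50/50, UV 210 nm) and quantified by external standard. Minimum detectable 0.1 µg/mL.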

MT4 = experiment: Antiviral Activity against HIV-1, IIIB, in MT-4 Cells; d indicates no activity at 3 uM; format: functional, cell-based, Homo sapiens
In short: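 MT4 cells infected with HIV-1 IIIB; virus adsorbed at 1 × 10⁶ cells/mL, 37 °C, 1 h, then plated at 1 × 10⁵ cells/mL with compound added postadsorption. Inoculum set to kill 90% of cells in 5 days. Incubated 5 days; viability of infected and mock-infected cells by MTT, read spectrophotometrically. Medium with 10% FBS; DMSO ≤0.3%. Values given as mean ± SD, n in parentheses.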

[7] = target: T1, Human immunodeficiency virus type 1 protease; experiment: Binding affinity against HIV-1 protease (HIV-1 PR); d indicates no activity at 3 uM; in short: as §1
[8] = Oral Bioavailability was measured as Maximal observed concentration (Cmax) value at dose 125 mg/kg; b denotes No compound detectable in blood above the detection limit of 0.1 uM; format: ADME, organism-based; set-up: dose 125 mg/kg, route oral; settings: in vivo; in short: as §2
[9] = Oral Bioavailability was measured as area-under-curve(AUC) value at dose 125 mg/kg; b denotes No compound detectable in blood above the detection limit of 0.1 uM; format: ADME, organism-based; settings: in vivo; in short: as §2

Ki [7] | SMILES | Ki [1] [nM] | Cmax [2] | AUC [3] | IC50 [4] [nM] | AUC [5] | solubility [6] [µM] | IC50 (MT4) | Cmax [8] | AUC [9]
– | COc1ccc(CN[C@@H](C(=O)NC2c3ccccc3C[C@H]2O)[C@H](O)[C@H](Cc2ccccc2)NC(=O)[C@@H](NC(=O)/C=C/c2ccc(OC)c(O)c2)C(C)(C)C)cc1 (stereo not given in full) | 5.8 | No compound detectable | No compound detectable | 125 | – | – | – | – | –
– | CC(C)(C)[C@H](NC(=O)OCc1ccccc1)C(=O)N[C@@H](Cc1ccccc1)[C@@H](O)[C@@H](NCc1ccc(CNC(=O)OCc2ccccc2)cc1)C(=O)N[C@H]1c2ccccc2C[C@H]1O | – | No compound detectable | – | 142 | No compound detectable | < 1 | – | – | –
No activity | COc1ccc(CN[C@@H](C(=O)N[C@H](CO)c2ccccc2)[C@H](O)[C@H](Cc2ccccc2)NC(=O)OC(C)(C)C)cc1 | – | – | – | – | – | – | No activity | – | –
– | CC(C)(C)[C@H](NC(=O)OCc1ccccc1)C(=O)N[C@@H](Cc1ccccc1)[C@@H](O)[C@@H](NCc1ccc(CNC(=O)CCc2nc3ccccc3[nH]2)cc1)C(=O)N[C@@H]1c2ccccc2C[C@H]1O | 4.1 | – | – | 161 | – | < 1 | – | No compound detectable | No compound detectable
